In ChEMBL document CHEMBL5532695, “4-Trifluoromethyl bithiazoles as broad-spectrum antimicrobial agents for virus-related bacterial infections or co-infections” (RSC Med Chem, 2024):

What was measured:
Bacillus subtilis [1] = assay: Bactericidal activity against Bacillus subtilis ATCC 6633 assessed as reduction in microbial growth measured after 18 hrs by CLSI based broth microdilution method; format: functional
Summary of the method: (§1)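 MBC by CLSI broth microdilution in Mueller–Hinton medium, triplicate. Inoculum 5 × 10^4 CFU per well. Read after 18 h at 35 ± 2 °C.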

[2] = system: Staphylococcus haemolyticus; assay: Bactericidal activity against oxacillin-resistant Staphylococcus haemolyticus SI-6/2011 assessed as reduction in microbial growth measured after 18 hrs by CLSI based broth microdilution method; format: functional
[3] = molecular target: Phosphatidylinositol 4-kinase beta (Homo sapiens, UniProt Q9UBF8); assay: Inhibition of recombinant full length his tagged PI4KB (unknown origin) incubated for 10 mins in presence of ATP by ADP-glo kinase assay
Phosphatidylinositol 4-kinase beta, sequence (Q9UBF8 whole entry): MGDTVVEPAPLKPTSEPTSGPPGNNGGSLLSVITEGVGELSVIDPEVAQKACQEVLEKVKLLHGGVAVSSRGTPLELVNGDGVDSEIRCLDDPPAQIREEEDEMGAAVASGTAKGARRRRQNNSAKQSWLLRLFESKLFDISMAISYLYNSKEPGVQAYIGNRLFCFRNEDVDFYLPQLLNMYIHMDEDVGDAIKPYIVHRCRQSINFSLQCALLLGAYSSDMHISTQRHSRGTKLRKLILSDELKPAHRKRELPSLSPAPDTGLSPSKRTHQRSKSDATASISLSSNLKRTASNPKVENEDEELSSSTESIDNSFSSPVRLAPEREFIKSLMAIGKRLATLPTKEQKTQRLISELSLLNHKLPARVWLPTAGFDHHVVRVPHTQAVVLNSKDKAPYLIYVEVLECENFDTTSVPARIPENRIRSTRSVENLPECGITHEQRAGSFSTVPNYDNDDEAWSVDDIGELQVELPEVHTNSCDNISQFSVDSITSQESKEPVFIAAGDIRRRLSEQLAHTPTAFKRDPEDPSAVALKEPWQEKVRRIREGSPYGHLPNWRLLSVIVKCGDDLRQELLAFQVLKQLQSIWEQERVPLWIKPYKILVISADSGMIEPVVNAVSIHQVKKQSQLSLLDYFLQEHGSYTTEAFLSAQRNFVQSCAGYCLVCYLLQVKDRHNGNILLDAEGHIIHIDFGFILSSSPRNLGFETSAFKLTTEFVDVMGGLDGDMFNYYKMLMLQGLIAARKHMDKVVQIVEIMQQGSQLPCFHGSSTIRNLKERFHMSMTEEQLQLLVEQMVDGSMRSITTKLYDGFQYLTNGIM

Staphylococcus aureus [4] = assay: Antibacterial activity against methicillin-resistant Staphylococcus aureus ATCC 43300 assessed as reduction in microbial growth measured after 18 hrs by CLSI based broth microdilution method; format: functional
Summary of the method: (§2)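 Gram-positive clinical isolates; compounds dissolved in DMSO (50 mg mL−1 stock) and diluted in medium; MIC by CLSI broth microdilution in Mueller–Hinton medium, inoculum 5 × 10^4 CFU per well, read after 18 h at 35 ± 2 °C; triplicate.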

rhinovirus A16 [5] = conditions: hela
Enterococcus faecium [6] = assay: Bactericidal activity against Vancomycin resistant Enterococcus faecium SI-3856B assessed as reduction in microbial growth measured after 18 hrs by CLSI based broth microdilution method; format: functional
[7] = system: Staphylococcus haemolyticus; assay: Antibacterial activity against oxacillin-resistant Staphylococcus haemolyticus SI-6/2011 assessed as reduction in microbial growth measured after 18 hrs by CLSI based broth microdilution method; format: functional; summary of the method: as §2
Escherichia coli = assay: Synergistic antibacterial activity against Escherichia coli CCUGT incubated for 18 to 24 hrs in presence of colistin by broth microdilution method; format: functional; conditions: time 18-24 hrs
Staphylococcus warneri [8] = assay: Antibacterial activity against oxacillin-resistant Staphylococcus warneri SI-5/2011 assessed as reduction in microbial growth measured after 18 hrs by CLSI based broth microdilution method; format: functional; summary of the method: as §2
Enterococcus faecium [9] = assay: Bactericidal activity against Vancomycin/teicoplanin resistant Enterococcus faecium SI-759 assessed as reduction in microbial growth measured after 18 hrs by CLSI based broth microdilution method; format: functional
Klebsiella pneumoniae = assay: Synergistic antibacterial activity against Klebsiella pneumoniae ATCC 13833 incubated for 18 to 24 hrs in presence of colistin by broth microdilution method; format: functional; conditions: time 18-24 hrs
[10] = Cytotoxicity against african green monkey Vero E6 cells assessed as reduction in cell viability by MTT assay; format: toxicity, cell-based; conditions: chlorocebus sabaeus, Vero E6 cells (Vero C1008)
Summary of the method: (§3)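 MTT viability on HeLa or VeroE6 cells, run in parallel with the antiviral assays. CC50 from variable-slope sigmoidal dose–response regression.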

Enterococcus faecium [11] = assay: Antibacterial activity against Vancomycin resistant Enterococcus faecium SI-3856B assessed as reduction in microbial growth measured after 18 hrs by CLSI based broth microdilution method; format: functional; summary of the method: as §2
Streptococcus pyogenes [12] = assay: Antibacterial activity against Streptococcus pyogenes ATCC 12344 assessed as reduction in microbial growth measured after 18 hrs by CLSI based broth microdilution method; format: functional
Summary of the method: (§4)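 MIC by CLSI broth microdilution in Mueller–Hinton medium, triplicate. Inoculum 5 × 10^4 CFU per well. Compounds taken up in DMSO (50 mg mL−1 stock) and diluted in medium. Read after 18 h at 35 ± 2 °C.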

Enterococcus faecalis [13] = assay: Bactericidal activity against Enterococcus faecalis ATCC 29212 assessed as reduction in microbial growth measured after 18 hrs by CLSI based broth microdilution method; format: functional; summary of the method: as §1
Enterococcus faecium [14] = assay: Bactericidal activity against Vancomycin resistant Enterococcus faecium SI-1831 assessed as reduction in microbial growth measured after 18 hrs by CLSI based broth microdilution method; format: functional
Bacillus subtilis [15] = assay: Antibacterial activity against Bacillus subtilis ATCC 6633 assessed as reduction in microbial growth measured after 18 hrs by CLSI based broth microdilution method; format: functional; summary of the method: as §4
Staphylococcus warneri [16] = assay: Bactericidal activity against oxacillin-resistant Staphylococcus warneri SI-5/2011 assessed as reduction in microbial growth measured after 18 hrs by CLSI based broth microdilution method; format: functional
Staphylococcus aureus [17] = assay: Bactericidal activity against Staphylococcus aureus ATCC 25923 assessed as reduction in microbial growth measured after 18 hrs by CLSI based broth microdilution method; format: functional; summary of the method: as §1
Enterococcus faecium [18] = assay: Antibacterial activity against Vancomycin/teicoplanin resistant Enterococcus faecium SI-759 assessed as reduction in microbial growth measured after 18 hrs by CLSI based broth microdilution method; format: functional; summary of the method: as §2
Pseudomonas aeruginosa = assay: Synergistic antibacterial activity against Pseudomonas aeruginosa ATCC 27853 incubated for 18 to 24 hrs in presence of colistin by broth microdilution method; format: functional; conditions: time 18-24 hrs
Enterococcus faecium [19] = assay: Antibacterial activity against Vancomycin resistant Enterococcus faecium SI-1831 assessed as reduction in microbial growth measured after 18 hrs by CLSI based broth microdilution method; format: functional; summary of the method: as §2
Streptococcus pyogenes [20] = assay: Bactericidal activity against Streptococcus pyogenes ATCC 12344 assessed as reduction in microbial growth measured after 18 hrs by CLSI based broth microdilution method; format: functional; summary of the method: as §1
enterovirus D68 [21] = conditions: hela
Staphylococcus aureus [22] = assay: Bactericidal activity against methicillin-resistant Staphylococcus aureus ATCC 43300 assessed as reduction in microbial growth measured after 18 hrs by CLSI based broth microdilution method; format: functional
Staphylococcus aureus [23] = assay: Antibacterial activity against Staphylococcus aureus ATCC 25923 assessed as reduction in microbial growth measured after 18 hrs by CLSI based broth microdilution method; format: functional; summary of the method: as §4
Acinetobacter baumannii = assay: Synergistic antibacterial activity against Acinetobacter baumannii ATCC 17978 incubated for 18 to 24 hrs in presence of colistin by broth microdilution method; format: functional; conditions: time 18-24 hrs
[24] = system: Staphylococcus epidermidis; assay: Antibacterial activity against linezolid-resistant Staphylococcus epidermidis SI-1266 assessed as reduction in microbial growth measured after 18 hrs by CLSI based broth microdilution method; format: functional; summary of the method: as §2
[25] = Cytotoxicity against human HeLa cells assessed as reduction in cell viability by MTT assay; format: toxicity, cell-based; summary of the method: as §3
Enterococcus faecalis [26] = assay: Antibacterial activity against Enterococcus faecalis ATCC 29212 assessed as reduction in microbial growth measured after 18 hrs by CLSI based broth microdilution method; format: functional; summary of the method: as §4
[27] = system: Staphylococcus epidermidis; assay: Bactericidal activity against linezolid-resistant Staphylococcus epidermidis SI-1266 assessed as reduction in microbial growth measured after 18 hrs by CLSI based broth microdilution method; format: functional
Zika virus [28] = conditions: vero e6
Zika virus [29] = assay: microbe, parasite or virus in culture; conditions: Vero C1008, 72 h
rhinovirus A16 [30] = assay: microbe, parasite or virus in culture; conditions: Rhinovirus A, HeLa, 48 h
enterovirus D68 [31] = assay: microbe, parasite or virus in culture; conditions: Enterovirus D, HeLa, 48 h

| IC50 [3] | MIC (Streptococcus pyogenes [12]) [µg/mL] | MIC (Bacillus subtilis [15]) [µg/mL] | MIC (Staphylococcus aureus [23]) [µg/mL] | MIC (Enterococcus faecalis [26]) [µg/mL] | IC50 (Zika virus [28]) | IC50 (rhinovirus A16 [30]) [µM] | IC50 (enterovirus D68 [31]) [µM] | SMILES | MBC (Bacillus subtilis [1]) [µg/mL] | MAC (Escherichia coli) [µg/mL] | MAC (Klebsiella pneumoniae) [µg/mL] | CC50 [10] [µM] | MAC (Pseudomonas aeruginosa) [µg/mL] | MBC (Streptococcus pyogenes [20]) [µg/mL] | IC50 (enterovirus D68 [21]) | MAC (Acinetobacter baumannii) [µg/mL] | CC50 [25] [µM] | other results |
| --- | --- | --- | --- | --- | --- | --- | --- | --- | --- | --- | --- | --- | --- | --- | --- | --- | --- | --- |
| Not Active | > 32 | > 32 | > 32 | > 32 | – | 10.4 | 5.74 | CC(C)(C)C(=O)Nc1nc(C(F)(F)F)c(-c2c[nH]c(Nc3cccc(C(F)(F)F)c3)n2)s1 | – | 32 | >64 | > 50 | >64 | – | – | 16 | > 50 | IC50 (Zika virus [29]): 8.52 µM |
| – | 16 | 32 | > 32 | > 32 | Not Active | 9.77 | 10 | CC(C)(C)C(=O)Nc1nc(C(F)(F)F)c(-c2csc(Nc3ccc(O)c(C(=O)O)c3)n2)s1 | > 32 | >64 | >64 | > 50 | >64 | > 32 | – | >64 | > 50 | – |
| Not Active | > 32 | > 32 | > 32 | > 32 | Not Active | 2.44 | – | COC(=O)c1cc(Nc2nc(-c3sc(NC(=O)c4ccccc4)nc3C(F)(F)F)cs2)cc(C(F)(F)F)c1 | – | >64 | >64 | > 50 | >64 | – | Not Active | >64 | 22.9 | – |

| SMILES | IC50 [3] | MIC (Streptococcus pyogenes [12]) [µg/mL] | MIC (Bacillus subtilis [15]) [µg/mL] | MIC (Staphylococcus aureus [23]) [µg/mL] | MIC (Enterococcus faecalis [26]) [µg/mL] | IC50 (Zika virus [28]) | IC50 (rhinovirus A16 [30]) [µM] | IC50 (enterovirus D68 [31]) [µM] | MBC (Bacillus subtilis [1]) [µg/mL] | MAC (Escherichia coli) [µg/mL] | MAC (Klebsiella pneumoniae) [µg/mL] | CC50 [10] [µM] | MAC (Pseudomonas aeruginosa) [µg/mL] | MBC (Streptococcus pyogenes [20]) [µg/mL] | IC50 (enterovirus D68 [21]) | MAC (Acinetobacter baumannii) [µg/mL] | CC50 [25] [µM] | other results |
| --- | --- | --- | --- | --- | --- | --- | --- | --- | --- | --- | --- | --- | --- | --- | --- | --- | --- | --- |
| O=C(Nc1nc(C(F)(F)F)c(-c2csc(Nc3ccc(O)c(C(=O)O)c3)n2)s1)c1ccccc1 | Not Active | 4 | 16 | 16 | 16 | Not Active | – | – | > 32 | >64 | >64 | > 50 | >64 | 32 | Not Active | >64 | > 50 | MBC [2]: 64 µg/mL; MIC (Staphylococcus aureus [4]): 32 µg/mL; IC50 (rhinovirus A16 [5]): Not Active; MBC (Enterococcus faecium [6]): > 64 µg/mL; MIC [7]: 32 µg/mL; MIC (Staphylococcus warneri [8]): 64 µg/mL; MBC (Enterococcus faecium [9]): 64 µg/mL; MIC (Enterococcus faecium [11]): 32 µg/mL; MBC (Enterococcus faecalis [13]): > 32 µg/mL; MBC (Enterococcus faecium [14]): > 64 µg/mL; MBC (Staphylococcus warneri [16]): 64 µg/mL; MBC (Staphylococcus aureus [17]): 32 µg/mL; MIC (Enterococcus faecium [18]): 16 µg/mL; MIC (Enterococcus faecium [19]): 32 µg/mL; MBC (Staphylococcus aureus [22]): > 64 µg/mL; MIC [24]: 32 µg/mL; MBC [27]: 64 µg/mL |
